# Legend:
# Assay type in all cases: functional
# EKVX [1] = test: Growth inhibition of human EKVX cells incubated for 48 hrs by sulforhodamine B assay
# In short: (§1)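 NCI five-dose screen covering 0.01–100 µM, prepared as 10-fold or ½-log dilutions from DMSO stock. Cells in RPMI 1640 with 5% FBS were exposed for 48 h at 37 °C after 24 h preincubation. Adherent cells were fixed with TCA (final 10%) and suspension cells were settled before fixing. Stain was SRB, read at 515 nm. GI50 = 50% reduction in net protein increase versus control, with Tz taken at drug addition.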
# NCI-H226 = test: Growth inhibition of human NCI-H226 cells incubated for 48 hrs by sulforhodamine B assay
# In short: (§2)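 NCI five-dose screen (0.01–100 µM; five concentrations plus control). Cells grown in RPMI 1640/5% FBS/2 mM L-glutamine and preincubated 24 h, with time-zero plates TCA-fixed. Drug exposure 48 h at 37 °C, followed by SRB protein staining and reading at 515 nm. GI50 is the concentration at [(Ti-Tz)/(C-Tz)]×100 = 50.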
# NCI-H460 [2] = test: Growth inhibition of human NCI-H460 cells incubated for 48 hrs by sulforhodamine B assay; in short: as §2
# HCT-15 = test: Growth inhibition of human HCT-15 cells incubated for 48 hrs by sulforhodamine B assay; in short: as §1
# SF-295 = test: Growth inhibition of human SF-295 cells incubated for 48 hrs by sulforhodamine B assay; in short: as §2
# SNB-19 = test: Growth inhibition of human SNB-19 cells incubated for 48 hrs by sulforhodamine B assay; in short: as §2
# SNB-75 = test: Growth inhibition of human SNB-75 cells incubated for 48 hrs by sulforhodamine B assay; in short: as §2
# LOX IMVI = test: Growth inhibition of human LOX IMVI cells incubated for 48 hrs by sulforhodamine B assay; in short: as §1
# M14 = test: Growth inhibition of human M14 cells incubated for 48 hrs by sulforhodamine B assay; in short: as §1
# MDA-MB-435 = test: Growth inhibition of human MDA-MB-435 cells incubated for 48 hrs by sulforhodamine B assay; in short: as §1
# SK-MEL-2 = test: Growth inhibition of human SK-MEL-2 cells incubated for 48 hrs by sulforhodamine B assay; in short: as §2
# SK-MEL-5 [3] = test: Growth inhibition of human SK-MEL-5 cells incubated for 48 hrs by sulforhodamine B assay; in short: as §2
# OVCAR-8 [4] = test: Growth inhibition of human OVCAR-8 cells incubated for 48 hrs by sulforhodamine B assay; in short: as §2
# A498 = test: Growth inhibition of human A498 cells incubated for 48 hrs by sulforhodamine B assay
# In short: (§3)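 NCI five-dose assay, with drug stocks in DMSO diluted in medium to five concentrations (10-fold or ½-log series). Cells in RPMI 1640/5% FBS were pre-incubated 24 h, and time-zero plates were TCA-fixed at drug addition. After 48 h at 37 °C, cells were TCA-fixed, SRB-stained and read at 515 nm. GI50 is from [(Ti-Tz)/(C-Tz)]×100 = 50, TGI from Ti = Tz, and LC50 from [(Ti-Tz)/Tz]×100 = -50.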
# CAKI-1 = test: Growth inhibition of human CAKI-1 cells incubated for 48 hrs by sulforhodamine B assay; in short: as §1
# RXF 393 [5] = test: Growth inhibition of human RXF 393 cells incubated for 48 hrs by sulforhodamine B assay; in short: as §2
# TK-10 [6] = test: Growth inhibition of human TK-10 cells incubated for 48 hrs by sulforhodamine B assay; in short: as §3
# UO-31 = test: Growth inhibition of human UO-31 cells incubated for 48 hrs by sulforhodamine B assay; in short: as §3
# DU-145 = test: Growth inhibition of human DU-145 cells incubated for 48 hrs by sulforhodamine B assay; in short: as §1
# MCF7 = test: Growth inhibition of human MCF7 cells incubated for 48 hrs by sulforhodamine B assay; in short: as §1
# Hs-578T = test: Growth inhibition of human HS-578T cells incubated for 48 hrs by sulforhodamine B assay; in short: as §1
# SR = test: Growth inhibition of human SR cells at 10 uM incubated for 48 hrs by sulforhodamine B assay relative to control; details: read-out: GI
# In short: (§4)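 NCI one-dose screen. Cells grown in RPMI 1640 with 5% FBS and 2 mM L-glutamine, plated and incubated 24 h at 37 °C, 5% CO2. DMSO-dissolved drug added, then 48 h further incubation. Adherent cells fixed with cold TCA, suspension cells fixed after settling. Stained with 0.4% SRB, absorbance read at 515 nm. Reported as percent growth relative to no-drug control and time-zero cell number.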
# EKVX [7] = test: Growth inhibition of human EKVX cells at 10 uM incubated for 48 hrs by sulforhodamine B assay relative to control; details: read-out: GI
# In short: (§5)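 NCI-60 single-dose screen. Cells were grown in RPMI 1640 with 5% FBS and 2 mM L-glutamine and plated 24 h before drug addition. Compound was added at one concentration in DMSO-derived medium and incubated for 48 h at 37 °C in 5% CO2. Read-out was SRB protein stain at 515 nm. Result is percent growth versus the no-drug control and the time-zero cell count; values below 0 indicate lethality.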
# NCI-H460 [8] = test: Growth inhibition of human NCI-H460 cells at 10 uM incubated for 48 hrs by sulforhodamine B assay relative to control; details: read-out: GI; in short: as §4
# KM12 = test: Growth inhibition of human KM12 cells at 10 uM incubated for 48 hrs by sulforhodamine B assay relative to control; details: read-out: GI; in short: as §5
# SW-620 = test: Growth inhibition of human SW-620 cells at 10 uM incubated for 48 hrs by sulforhodamine B assay relative to control; details: read-out: GI
# In short: (§6)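 NCI one-dose screen across a 59-line panel. Cells were grown in RPMI 1640 with 5% FBS and 2 mM L-glutamine, plated and pre-incubated 24 h, then exposed to drug for 48 h at 37 °C, 5% CO2. Adherent cells were fixed with cold TCA (10% final), stained with 0.4% SRB in 1% acetic acid and read at 515 nm. Result is percent growth relative to no-drug control and time-zero cell count.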
# SF-539 = test: Growth inhibition of human SF-539 cells at 10 uM incubated for 48 hrs by sulforhodamine B assay relative to control; details: read-out: GI; in short: as §4
# U-251 = test: Growth inhibition of human U-251 cells at 10 uM incubated for 48 hrs by sulforhodamine B assay relative to control; details: read-out: GI; in short: as §6
# SK-MEL-5 [9] = test: Growth inhibition of human SK-MEL-5 cells at 10 uM incubated for 48 hrs by sulforhodamine B assay relative to control; details: read-out: GI; in short: as §4
# UACC-257 = test: Growth inhibition of human UACC-257 cells at 10 uM incubated for 48 hrs by sulforhodamine B assay relative to control; details: read-out: GI; in short: as §6
# OVCAR-8 [10] = test: Growth inhibition of human OVCAR-8 cells at 10 uM incubated for 48 hrs by sulforhodamine B assay relative to control; details: read-out: GI; in short: as §4
# RXF 393 [11] = test: Growth inhibition of human RXF 393 cells at 10 uM incubated for 48 hrs by sulforhodamine B assay relative to control; details: read-out: GI; in short: as §4
# TK-10 [12] = test: Growth inhibition of human TK-10 cells at 10 uM incubated for 48 hrs by sulforhodamine B assay relative to control; details: read-out: GI; in short: as §6
# MDA-MB-468 = test: Growth inhibition of human MDA-MB-468 cells at 10 uM incubated for 48 hrs by sulforhodamine B assay relative to control; details: read-out: GI; in short: as §5
Compound,GI50 (EKVX [1]) [nM],GI50 (NCI-H226) [nM],GI50 (NCI-H460 [2]) [nM],GI50 (HCT-15) [nM],GI50 (SF-295) [nM],GI50 (SNB-19) [nM],GI50 (SNB-75) [nM],GI50 (LOX IMVI) [nM],TGI (LOX IMVI) [nM],GI50 (M14) [nM],GI50 (MDA-MB-435) [nM],GI50 (SK-MEL-2) [nM],GI50 (SK-MEL-5 [3]) [nM],GI50 (OVCAR-8 [4]) [nM],GI50 (A498) [nM],GI50 (CAKI-1) [nM],GI50 (RXF 393 [5]) [nM],GI50 (UO-31) [nM],GI50 (MCF7) [nM],GI50 (Hs-578T) [nM],also measured
COc1cc2nc(-c3ccc(C(F)(F)F)cc3)cc(OCCCN3CCC(O)CC3)c2cc1OC,1030,1590,835,667,1610,10500,2580,190,447,535,2760,3850,1430,1660,2370,376,1340,2710,2570,3750,GI50 (TK-10 [6]): 11500 nM; GI50 (DU-145): 4960 nM
COc1cc2nc(-c3ccc(Cl)cc3)cc(OCCCN3CCCC3)c2cc1OC,1210,898,823,567,1220,3140,1730,191,446,402,2720,2160,961,1190,2190,303,1170,1720,1330,1890,inhibition of growth at 10 µM (SR): 62%; inhibition of growth at 10 µM (EKVX [7]): 62%; inhibition of growth at 10 µM (NCI-H460 [8]): 62%; inhibition of growth at 10 µM (KM12): 62%; inhibition of growth at 10 µM (SW-620): 62%; inhibition of growth at 10 µM (SF-539): 62%; inhibition of growth at 10 µM (U-251): 62%; inhibition of growth at 10 µM (SK-MEL-5 [9]): 62%; inhibition of growth at 10 µM (UACC-257): 62%; inhibition of growth at 10 µM (OVCAR-8 [10]): 62%; inhibition of growth at 10 µM (RXF 393 [11]): 62%; inhibition of growth at 10 µM (TK-10 [12]): 62%; inhibition of growth at 10 µM (MDA-MB-468): 62%; GI50 (TK-10 [6]): 2330 nM; GI50 (DU-145): 2150 nM
COc1cc2nc(-c3ccc(Cl)cc3)cc(OCCCN3CCCCC3)c2cc1OC,1470,1120,842,604,1210,2980,1980,189,435,412,2440,2750,1100,1770,1400,287,1080,1870,1560,2110,inhibition of growth at 10 µM (SR): 62%; inhibition of growth at 10 µM (EKVX [7]): 62%; inhibition of growth at 10 µM (NCI-H460 [8]): 62%; inhibition of growth at 10 µM (KM12): 62%; inhibition of growth at 10 µM (SW-620): 62%; inhibition of growth at 10 µM (SF-539): 62%; inhibition of growth at 10 µM (U-251): 62%; inhibition of growth at 10 µM (SK-MEL-5 [9]): 62%; inhibition of growth at 10 µM (UACC-257): 62%; inhibition of growth at 10 µM (OVCAR-8 [10]): 62%; inhibition of growth at 10 µM (RXF 393 [11]): 62%; inhibition of growth at 10 µM (TK-10 [12]): 62%; inhibition of growth at 10 µM (MDA-MB-468): 62%; GI50 (TK-10 [6]): 3730 nM; GI50 (DU-145): 2540 nM
COc1cc2nc(-c3ccc(C(F)(F)F)cc3)cc(OCCCN3CCOCC3)c2cc1OC,1610,406,639,520,349,2910,2460,141,324,355,1200,3320,288,1950,1510,167,706,1770,1550,2250,GI50 (TK-10 [6]): 13900 nM; GI50 (DU-145): 10100 nM
COc1cc2nc(-c3ccc(C(F)(F)F)cc3)cc(OCCCN3CCCC3)c2cc1OC,982,343,528,416,328,2770,1850,116,275,336,709,1930,247,806,1580,188,1130,2020,976,1740,TGI (SK-MEL-5 [3]): 645 nM; GI50 (TK-10 [6]): 3240 nM; GI50 (DU-145): 1370 nM
COc1cc2nc(-c3ccc(Cl)cc3)cc(OCCCN3CCOCC3)c2cc1OC,1730,997,958,754,1080,,2060,217,592,545,1900,,832,2150,1590,305,1120,1780,2490,2400,inhibition of growth at 10 µM (SR): 62%; inhibition of growth at 10 µM (EKVX [7]): 62%; inhibition of growth at 10 µM (NCI-H460 [8]): 62%; inhibition of growth at 10 µM (KM12): 62%; inhibition of growth at 10 µM (SW-620): 62%; inhibition of growth at 10 µM (SF-539): 62%; inhibition of growth at 10 µM (U-251): 62%; inhibition of growth at 10 µM (SK-MEL-5 [9]): 62%; inhibition of growth at 10 µM (UACC-257): 62%; inhibition of growth at 10 µM (OVCAR-8 [10]): 62%; inhibition of growth at 10 µM (RXF 393 [11]): 62%; inhibition of growth at 10 µM (TK-10 [12]): 62%; inhibition of growth at 10 µM (MDA-MB-468): 62%
COc1cc2nc(-c3ccc(C(F)(F)F)cc3)cc(OCCCN3CCCCC3)c2cc1OC,803,370,595,399,530,2820,1960,162,355,327,1230,2640,325,734,1850,272,1090,2000,1160,2150,TGI (SK-MEL-5 [3]): 1200 nM; GI50 (TK-10 [6]): 7800 nM; GI50 (DU-145): 1840 nM

# — ChEMBL document CHEMBL4732237, “Discovery of 4-alkoxy-2-aryl-6,7-dimethoxyquinolines as a new class of topoisomerase I inhibitors endowed with potent in vitro anticancer activity” (2021)
